Data: ChEMBL document CHEMBL2093137, “WHO-TDR NTD Screening”
≈ marks a conversion by molar mass, not a printed value.

Legend:
[1] = WHO-TDR: Cytotoxicity; format: toxicity, cell-based; conditions: human, MRC5 cells
Plasmodium falciparum K1 = experiment: WHO-TDR: Malaria; format: functional, organism-based, Homo sapiens; conditions: Erythrocyte
Method in brief: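 A diverse library of 10,000 compounds from Life Chemicals, filtered for drug-likeness and reactive groups, was screened against the intra-erythrocytic Plasmodium falciparum K1 strain in human red blood cells. Previously published standard procedures were followed, with a reference drug as positive control. Antiplasmodial potency is given as IC50.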

Trypanosoma cruzi = experiment: WHO-TDR: Chagas disease; format: functional, organism-based, Homo sapiens; conditions: MRC5
Method in brief: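 A diverse library of 10,000 compounds from Life Chemicals, filtered for drug-likeness and reactive groups, was screened against intracellular amastigotes of Trypanosoma cruzi Tulahuen CL2 beta-galactosidase strain. The parasites were grown in MRC-5SV2 human lung fibroblast host cells, and a reference drug served as positive control under previously published standard procedures. Antiparasitic potency is given as IC50.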

[2] = test system: Trypanosoma brucei brucei; experiment: WHO-TDR: Human African Trypanosomiasis (HAT); format: functional, organism-based; conditions: Squib-427
Method in brief: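 A diverse library of 10,000 compounds from Life Chemicals, filtered for drug-likeness and reactive groups, was screened against bloodstream forms of Trypanosoma brucei Squib 427 strain in a whole-organism assay. Previously published standard procedures were followed, with reference drugs serving as positive controls. Antiparasitic potency is given as IC50.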

Leishmania infantum = experiment: WHO-TDR: Leishmaniasis; format: functional, organism-based, Mus musculus; conditions: Macrophage
Method in brief: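 A diverse library of 10,000 compounds from Life Chemicals, filtered for drug-likeness and reactive groups, was screened against whole organisms. The targets were intracellular amastigotes of Leishmania infantum MHOM/MA(BE)/67 growing in murine peritoneal macrophages. Previously published standard procedures were followed, with a reference drug as positive control. Antiparasitic potency is given as IC50.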

Schistosoma mansoni = experiment: WHO-TDR: Schistosomiasis; format: functional; parameters: concentration or dose not given beside the values
Method in brief: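 A diverse library of 10,000 compounds from Life Chemicals, filtered for drug-likeness and reactive groups, was screened against whole larval and/or adult Schistosoma mansoni worms of the Puerto Rican strain. Previously published standard procedures were followed, with a reference drug as positive control. Activity is given as percent inhibition and as IC50.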

Onchocerca ochengi [3] = experiment: (§1) WHO-TDR: Onchocerciasis; format: functional; parameters: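 at 12.5 µM on microfilariae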
Method in brief: (§2)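 A diverse library of 10,000 compounds from Life Chemicals, filtered for drug-likeness and reactive groups, was screened against whole microfilariae of Onchocerca ochengi or Onchocerca lienalis. These animal pathogens served as stand-ins for the human parasite. Activity is given as percent inhibition and as IC50.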

Onchocerca ochengi [4] = experiment: as §1; format: functional; parameters: concentration or dose not given beside the values; method in brief: as §2; remark: listed apart in the source
Onchocerca lienalis = experiment: as §1; format: functional; parameters: concentration or dose not given beside the values; method in brief: as §2;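 note: at 12.5 µM on microfilariae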
Brugia malayi = experiment: WHO-TDR: Lymphatic Filariasis; format: functional; parameters: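 tested at 10 µM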
Method in brief: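 A diverse library of 10,000 compounds from Life Chemicals was screened against Brugia malayi microfilariae in a whole-organism assay. The library had been filtered for drug-likeness and reactive groups. Activity is given as percent inhibition and as IC50.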

| SMILES | IC50 (Plasmodium falciparum K1) [µg/mL] | IC50 [2] [µg/mL] | IC50 (Leishmania infantum) [µg/mL] | IC50 [1] [µg/mL] | IC50 (Trypanosoma cruzi) [µg/mL] | % Inhibition (Schistosoma mansoni) [%] | % Inhibition (Onchocerca ochengi [3]) [%] | % Inhibition (Onchocerca ochengi [4]) [%] | % Inhibition (Onchocerca lienalis) [%] | % Inhibition (Brugia malayi) [%] |
| --- | --- | --- | --- | --- | --- | --- | --- | --- | --- | --- |
| CCOc1ccc(-c2ccc(OCCNS(=O)(=O)c3cc(C)c(C)cc3C)nn2)cc1 | > 13.2 | 4.24 (≈ 9.6 µM) | > 13.2 | > 13.2 | 0.752 (≈ 1.7 µM) | 0 |  |  | 13.3 | 0 |
| CCCc1cc(=O)[nH]c(-n2nc(C)cc2NC(=O)C23CC4CC(CC(C4)C2)C3)n1 | 0.119 (≈ 0.3 µM) | < 0.119 | 3.84 (≈ 9.71 µM) | < 0.119 | < 0.119 | 100 | 100 | 75 |  |  |
| CCCc1cc(=O)[nH]c(-n2nc(C)cc2NC(=O)COc2ccc(Cl)cc2Cl)n1 | 5.1 (≈ 11.7 µM) | 0.47 (≈ 1.08 µM) | > 13.1 | 0.362 (≈ 0.83 µM) | 0.395 (≈ 0.904 µM) | 0 | 75 | 0 |  |  |
| CCCc1cc(=O)[nH]c(-n2nc(C)cc2NC(=O)C2CC(=O)N(c3ccc(C)c(C)c3)C2)n1 (centres undefined) | > 13.5 | 3.99 (≈ 8.9 µM) | 4.36 (≈ 9.71 µM) | 4.51 (≈ 10 µM) | 1.28 (≈ 2.86 µM) | 0 | 50 | 0 |  |  |
| Cc1cc(NC(=O)COc2ccc(Cl)cc2)n(-c2nc(C)c(C)c(=O)[nH]2)n1 | 2.07 (≈ 5.33 µM) | 0.377 (≈ 0.971 µM) | > 11.6 | 0.338 (≈ 0.872 µM) | 0.359 (≈ 0.926 µM) | 0 | 50 | 0 |  |  |
| Cc1cc(NC(=O)C2(c3ccc(Cl)cc3)CCCC2)n(-c2nc3c(c(=O)[nH]2)CCC3)n1 | 0.644 (≈ 1.47 µM) | 0.42 (≈ 0.959 µM) | > 13.1 | 0.338 (≈ 0.772 µM) | 0.37 (≈ 0.844 µM) | 56.7 | 0 | 0 |  |  |
| O=C(c1ccco1)N1CCN(c2ccc(-c3cccs3)nn2)CC1 | 5.12 (≈ 15 µM) | > 10.2 | > 10.2 | > 10.2 | > 10.2 | 0 | 100 | 0 |  |  |
| CCOc1cccc2cc(-c3csc(NC(=O)c4sc5ccccc5c4Cl)n3)oc12 | > 13.6 | 0.237 (≈ 0.521 µM) | 3.69 (≈ 8.11 µM) | 0.237 (≈ 0.521 µM) | 11.8 (≈ 25.9 µM) | 0 | 0 | 0 |  |  |
| O=C(Nc1nc(-c2ccncc2)cs1)C1CCCN(S(=O)(=O)c2cccs2)C1 (centres undefined) | > 13 | 4.33 (≈ 9.95 µM) | > 13 | 9.25 (≈ 21.3 µM) | 0.534 (≈ 1.23 µM) | 0 | 50 | 0 |  |  |
| O=C(Nc1nc(-c2ccncc2)cs1)C1CCCN(S(=O)(=O)c2ccc(Cl)s2)C1 (centres undefined) | 6.68 (≈ 14.2 µM) | 4.5 (≈ 9.6 µM) | 4.55 (≈ 9.71 µM) | > 14.1 | 0.243 (≈ 0.518 µM) | 0 | 50 | 0 |  |  |
| Cc1nnc(NC(=O)COc2cccc3ccc(N4CCCC(C)C4)nc23)s1 (centres undefined) | > 11.9 | > 11.9 | 6.18 (≈ 15.5 µM) | > 11.9 | 0.407 (≈ 1.02 µM) | 0 | 50 | 0 |  |  |
| O=C(CC1CCCCN1S(=O)(=O)c1ccc(Cl)cc1)Nc1ccc2c(c1)OCO2 (centres undefined) | > 13.1 | 4.24 (≈ 9.71 µM) | > 13.1 | > 13.1 | 0.789 (≈ 1.81 µM) | 0 | 0 | 0 |  |  |
| Cc1ccc(S(=O)(=O)N2CCCCC2CC(=O)Nc2ccc(Cl)cc2)cc1 (centres undefined) | > 12.2 | 5.79 (≈ 14.2 µM) | > 12.2 | > 12.2 | 0.421 (≈ 1.03 µM) | 0 | 0 | 0 |  |  |
| Cc1ccc(S(=O)(=O)N2CCCCC2CC(=O)Nc2ccc(F)c(C(F)(F)F)c2)cc1 (centres undefined) | > 13.8 | 6.11 (≈ 13.3 µM) | > 13.8 | > 13.8 | 0.889 (≈ 1.94 µM) | 0 | 0 | 0 |  |  |
| O=C(CC1CCCCN1S(=O)(=O)c1ccc(Cl)cc1)NCCC1=CCCCC1 (centres undefined) | > 12.7 | 4.23 (≈ 9.95 µM) | 6.6 (≈ 15.5 µM) | 12.7 (≈ 30 µM) | 0.517 (≈ 1.22 µM) | 0 | 0 | 0 |  |  |
| CCOC(=O)c1ccc(NC(=O)CC2CCCCN2S(=O)(=O)c2ccc(OC)cc2)cc1 (centres undefined) | > 13.8 | 4.53 (≈ 9.83 µM) | > 13.8 | 2.03 (≈ 4.4 µM) | 0.449 (≈ 0.975 µM) | 0 | 0 | 0 |  |  |
| Cc1ccc2c(c1)NC(=O)c1cc(NC(=O)C3CCCC3)ccc1O2 | 0.441 (≈ 1.31 µM) | > 10.1 | > 10.1 | > 10.1 | > 10.1 | 0 | 0 | 0 |  |  |
| COc1ccc2oc(-c3csc(NC(=O)c4cccc(OC)c4OC)n3)cc2c1 | > 12.3 | > 12.3 | 0.638 (≈ 1.55 µM) | > 12.3 | > 12.3 | 0 | 0 | 0 |  |  |
| CN1CCc2cc(C(CNC(=O)COc3ccc(Cl)cc3Cl)N3CCCC3)ccc21 (centres undefined) | 5.1 (≈ 11.4 µM) | 0.43 (≈ 0.959 µM) | 3.38 (≈ 7.54 µM) | 11.6 (≈ 25.9 µM) | 4.36 (≈ 9.73 µM) | 0 | 50 | 0 |  |  |
| CCOC(=O)CCNC(=O)NCC1CC(=O)N(c2ccc(Cl)cc2)C1 (centres undefined) | > 11 | > 11 | > 11 | > 11 | > 11 | 0 |  | 100 |  |  |

Continued, in another order:

| IC50 (Plasmodium falciparum K1) [µg/mL] | IC50 [2] [µg/mL] | IC50 (Leishmania infantum) [µg/mL] | SMILES | IC50 [1] [µg/mL] | IC50 (Trypanosoma cruzi) [µg/mL] | % Inhibition (Schistosoma mansoni) [%] | % Inhibition (Onchocerca ochengi [3]) [%] | % Inhibition (Onchocerca ochengi [4]) [%] | % Inhibition (Onchocerca lienalis) [%] | % Inhibition (Brugia malayi) [%] |
| --- | --- | --- | --- | --- | --- | --- | --- | --- | --- | --- |
| 4.74 (≈ 12.5 µM) | 3.56 (≈ 9.37 µM) | 3.6 (≈ 9.49 µM) | Cc1cc(=O)[nH]c(-n2nc(C)cc2NC(=O)/C=C/c2ccc3c(c2)OCO3)n1 | 3.73 (≈ 9.85 µM) | 0.801 (≈ 2.11 µM) | 0 | 0 | 0 |  |  |
| 3.62 (≈ 10 µM) | 1.96 (≈ 5.43 µM) | 5.62 (≈ 15.5 µM) | Cc1cc(=O)[nH]c(-n2nc(C)cc2NC(=O)c2c(F)cccc2Cl)n1 | 0.39 (≈ 1.08 µM) | 0.331 (≈ 0.915 µM) | 0 | 0 | 0 |  |  |
| > 11.3 | > 11.3 | > 11.3 | Cc1cc(=O)[nH]c(-n2nc(C)cc2NC(=O)c2ccccc2C(F)(F)F)n1 | 2.61 (≈ 6.91 µM) | 0.409 (≈ 1.08 µM) | 0 | 0 | 0 |  |  |
| 0.137 (≈ 0.3 µM) | 0.449 (≈ 0.983 µM) | 4.43 (≈ 9.71 µM) | Cc1cc(=O)[nH]c(-n2nc(C)cc2NC(=O)c2ccc(S(=O)(=O)N3CCCCC3)cc2)n1 | 0.445 (≈ 0.975 µM) | 0.418 (≈ 0.915 µM) | 25 | 0 | 0 |  |  |
| 0.657 (≈ 1.59 µM) | 0.876 (≈ 2.12 µM) | 4.01 (≈ 9.71 µM) | Cc1cc(=O)[nH]c(-n2nc(C)cc2NC(=O)C2c3ccccc3Oc3ccccc32)n1 | 0.504 (≈ 1.22 µM) | < 0.124 | 50 | 0 | 0 |  |  |
| 0.493 (≈ 1.44 µM) | 0.338 (≈ 0.983 µM) | > 10.3 | CCc1cc(=O)[nH]c(-n2nc(C)cc2NC(=O)Cc2cccs2)n1 | 0.293 (≈ 0.853 µM) | 0.276 (≈ 0.804 µM) | 0 | 100 | 0 |  |  |
| 0.703 (≈ 1.73 µM) | 0.39 (≈ 0.96 µM) | 3.94 (≈ 9.71 µM) | CCCc1cc(=O)[nH]c(-n2nc(C)cc2NC(=O)c2ccc(Br)o2)n1 | 0.441 (≈ 1.08 µM) | < 0.122 | 75 | 50 | 0 |  |  |
| > 12 | 0.388 (≈ 0.97 µM) | 6.21 (≈ 15.5 µM) | COc1ccc(Cl)cc1C(=O)Nc1cc(C)nn1-c1nc2c(c(=O)[nH]1)CCC2 | 0.685 (≈ 1.71 µM) | 0.361 (≈ 0.902 µM) | 50 | 0 | 0 |  |  |
| 10.2 (≈ 30 µM) | 3.2 (≈ 9.37 µM) | 5.3 (≈ 15.5 µM) | Cc1cc(NC(=O)c2cccs2)n(-c2nc3c(c(=O)[nH]2)CCC3)n1 | 2.03 (≈ 5.94 µM) | 0.56 (≈ 1.64 µM) | 0 | 0 | 0 |  |  |
| 0.399 (≈ 0.989 µM) | 0.327 (≈ 0.811 µM) | 0.627 (≈ 1.55 µM) | CCOc1ccc2ccccc2c1C(=O)Nc1cc(C)nn1-c1nc(C)cc(=O)[nH]1 | 0.364 (≈ 0.902 µM) | < 0.121 | 100 | 100 | 60 |  |  |
